# According to ChEMBL document CHEMBL4004817, “Constituents of the Rhizomes of Boesenbergia pandurata and Their Antiausterity Activities against the PANC-1 Human Pancreatic Cancer Line” (J Nat Prod, 2017):
# Active and inactive are the calls of the source. The rule behind the calls is not given here.
# How the values were obtained:
# PANC-1 [1] = experiment: Antiausteritic activity against human PANC1 cells in nutrient-deprived medium measured after 24 hrs by WST8 assay; type: functional
# Outline: (§1)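 Human pancreatic cancer cells were seeded at 1.5 × 10^4/well in DMEM for 24 h at 37 °C under 5% CO2. After two PBS washes, cells received serially diluted samples in DMEM (nutrient-rich) or NDM (pH 7.4), with a control and blank on each plate. After 24 h, cells were washed and given DMEM with 10% WST-8 for 3 h, then A450 was read. Viability (mean of three wells) = (sample − blank)/(control − blank) × 100. For NDM, PC50 is the concentration killing 50% of cells preferentially. Arctigenin was the positive control.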
# PANC-1 [2] = experiment: Cytotoxicity against human PANC1 cells in DMEM measured after 24 hrs by WST8 assay; type: cell-based; details: panc-1, 24 h; outline: as §1
# PANC-1 [3] = experiment: Antiausteritic activity against human PANC1 cells in nutrient-deprived medium assessed as changes in cell morphology by measuring increase in round appearance at 1.5 uM after 24 hrs by ethidium bromide/acridine orange staining based fluorescence imaging method; type: functional
# Outline: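 PANC-1 cells were seeded at 6 × 10^4/well in DMEM and held 24 h at 37 °C under 5% CO2. They were washed twice with PBS, then switched to NDM alone (control) or with compound at 1.5 μM for 24 h. EB/AO reagent was added for 5 min, and cells were imaged under fluorescence and phase contrast (20×). Green AO marks live cells; red EB marks dead cells.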
SMILES,PC50 (PANC-1 [1]),Activity (PANC-1 [2]),Activity (PANC-1 [3])
COc1cc(O)cc(O)c1C(=O)[C@@H]1[C@H](CC=C(C)C)C(C)=CC[C@H]1c1ccccc1,2.8 µM,Non-Toxic,–
COc1cc(O)c(C(=O)[C@@H]2CC=C(CCC=C(C)C)C[C@H]2c2ccccc2)c(O)c1,0.84 µM,Non-Toxic,Active
COc1cc(C[C@H]2C(=O)OC[C@@H]2Cc2ccc(OC)c(OC)c2)ccc1O [ARCTIGENIN],0.83 µM,–,–
COc1cc(O)c(C(=O)[C@@H]2[C@H](/C=C/C(C)(C)O)C(C)=CC[C@H]2c2ccccc2)c(O)c1,6.6 µM,Non-Toxic,–
COc1cc(O)c(C(=O)[C@@H]2CC=C(C)[C@@H](CC=C(C)C)[C@H]2c2ccccc2)c(O)c1 [(-)-NICOLAIOIDESIN B],2.1 µM,Non-Toxic,–
CC(C)=CC[C@@H]1C(C)=CC[C@@H](c2ccccc2)[C@@H]1C(=O)c1c(O)cc(O)cc1O [4-HYDROXYPANDURATIN A],3.1 µM,Non-Toxic,–
COc1cc(O)c(C(=O)[C@@H]2[C@H](CC=C(C)C)C(C)=CC[C@H]2c2ccccc2)c(O)c1 [PANDURATIN A],7.8 µM,Non-Toxic,–
CC(C)=CC[C@H]1C(C)=CC[C@@H](c2ccccc2)[C@@H]1C(=O)c1c(O)cc(O)cc1O,5.8 µM,Non-Toxic,–
COc1cc(O)c(C(=O)[C@@H]2CC=C(C)[C@@H](/C=C/C(C)(C)O)[C@H]2c2ccccc2)c(O)c1,3.3 µM,Non-Toxic,–
COc1cc(O)c(C(=O)[C@@H]2CC=C(C)[C@H](CC=C(C)C)[C@H]2c2ccccc2)c(O)c1,7.8 µM,Non-Toxic,–
C=C(C)C(O)C[C@@H]1C(C)=CC[C@@H](c2ccccc2)[C@@H]1C(=O)c1c(O)cc(OC)cc1O (some centres not stated),18.1 µM,Non-Toxic,–
COc1cc(O)cc(O)c1C(=O)[C@@H]1[C@H](/C=C/C(C)(C)OC)C(C)=CC[C@H]1c1ccccc1,10.5 µM,Non-Toxic,–
COc1cc(O)c(C(=O)[C@@H]2[C@@H](CC=C(C)C)C(C)=CC[C@H]2c2ccccc2)c(O)c1,7.2 µM,Non-Toxic,–
COc1cc(O)cc(O)c1C(=O)[C@@H]1CC=C(C)[C@@H](CC=C(C)C)[C@H]1c1ccccc1,1 µM,Non-Toxic,–
COc1cc(O)c(C(=O)[C@@H]2[C@H](C/C=C(\C)CO)C(C)=CC[C@H]2c2ccccc2)c(O)c1,6.3 µM,Non-Toxic,–
COc1cc(O)cc(O)c1C(=O)[C@@H]1CC=C(C)[C@H](CC=C(C)C)[C@H]1c1ccccc1,7.4 µM,Non-Toxic,–
